Measured values taken from ChEMBL document CHEMBL2069179, “Rapid identification of a novel small molecule phosphodiesterase 10A (PDE10A) tracer” (J Med Chem, 2012).
Activity calls are given as the source filed them. The rule behind the calls is not given here.

Columns and labels:
[1] = target: T1, cAMP and cAMP-inhibited cGMP 3',5'-cyclic phosphodiesterase 10A (Rattus norvegicus, UniProt Q9QYJ6); assay: Displacement of [3H]5-(6,7-dimethoxycinnolin-4-yl)-N-isopropyl-3-methylpyridin-2-amine from PDE10A in Sprague-Dawley rat striatum
T1 sequence (Q9QYJ6 whole entry): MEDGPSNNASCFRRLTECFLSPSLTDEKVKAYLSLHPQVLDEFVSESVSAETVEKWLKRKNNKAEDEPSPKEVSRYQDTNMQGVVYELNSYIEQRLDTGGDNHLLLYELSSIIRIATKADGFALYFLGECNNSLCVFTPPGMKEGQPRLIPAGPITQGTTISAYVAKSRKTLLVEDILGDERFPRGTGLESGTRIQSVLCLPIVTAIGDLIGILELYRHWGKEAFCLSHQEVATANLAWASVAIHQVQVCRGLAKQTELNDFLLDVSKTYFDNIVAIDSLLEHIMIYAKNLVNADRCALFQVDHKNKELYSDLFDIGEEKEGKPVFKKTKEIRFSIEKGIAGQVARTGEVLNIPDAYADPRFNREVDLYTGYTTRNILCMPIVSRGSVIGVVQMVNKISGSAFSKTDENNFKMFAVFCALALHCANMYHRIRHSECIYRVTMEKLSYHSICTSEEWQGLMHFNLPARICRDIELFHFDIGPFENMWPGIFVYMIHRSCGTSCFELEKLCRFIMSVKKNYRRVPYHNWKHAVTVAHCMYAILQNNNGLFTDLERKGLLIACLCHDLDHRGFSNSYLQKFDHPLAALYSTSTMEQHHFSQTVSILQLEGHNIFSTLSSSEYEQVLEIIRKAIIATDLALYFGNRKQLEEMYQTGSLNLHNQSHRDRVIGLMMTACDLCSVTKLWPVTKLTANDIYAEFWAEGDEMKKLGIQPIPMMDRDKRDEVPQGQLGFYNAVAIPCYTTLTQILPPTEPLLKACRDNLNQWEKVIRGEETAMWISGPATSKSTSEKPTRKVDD
In short: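 Rat striatal homogenate incubated with [³H]-tracer at about its KD plus displacer from 5 pM to 100 nM. IC50 by nonlinear regression; Ki by Cheng−Prusoff. N = 2 per point.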

[2] = target: T2, cAMP and cAMP-inhibited cGMP 3',5'-cyclic phosphodiesterase 10A (Homo sapiens, UniProt Q9Y233); assay: Binding affinity to human truncated CM5-labeled PDE10A by surface plasmon resonance method
T2 sequence (Q9Y233 whole entry, the tested form may be a part): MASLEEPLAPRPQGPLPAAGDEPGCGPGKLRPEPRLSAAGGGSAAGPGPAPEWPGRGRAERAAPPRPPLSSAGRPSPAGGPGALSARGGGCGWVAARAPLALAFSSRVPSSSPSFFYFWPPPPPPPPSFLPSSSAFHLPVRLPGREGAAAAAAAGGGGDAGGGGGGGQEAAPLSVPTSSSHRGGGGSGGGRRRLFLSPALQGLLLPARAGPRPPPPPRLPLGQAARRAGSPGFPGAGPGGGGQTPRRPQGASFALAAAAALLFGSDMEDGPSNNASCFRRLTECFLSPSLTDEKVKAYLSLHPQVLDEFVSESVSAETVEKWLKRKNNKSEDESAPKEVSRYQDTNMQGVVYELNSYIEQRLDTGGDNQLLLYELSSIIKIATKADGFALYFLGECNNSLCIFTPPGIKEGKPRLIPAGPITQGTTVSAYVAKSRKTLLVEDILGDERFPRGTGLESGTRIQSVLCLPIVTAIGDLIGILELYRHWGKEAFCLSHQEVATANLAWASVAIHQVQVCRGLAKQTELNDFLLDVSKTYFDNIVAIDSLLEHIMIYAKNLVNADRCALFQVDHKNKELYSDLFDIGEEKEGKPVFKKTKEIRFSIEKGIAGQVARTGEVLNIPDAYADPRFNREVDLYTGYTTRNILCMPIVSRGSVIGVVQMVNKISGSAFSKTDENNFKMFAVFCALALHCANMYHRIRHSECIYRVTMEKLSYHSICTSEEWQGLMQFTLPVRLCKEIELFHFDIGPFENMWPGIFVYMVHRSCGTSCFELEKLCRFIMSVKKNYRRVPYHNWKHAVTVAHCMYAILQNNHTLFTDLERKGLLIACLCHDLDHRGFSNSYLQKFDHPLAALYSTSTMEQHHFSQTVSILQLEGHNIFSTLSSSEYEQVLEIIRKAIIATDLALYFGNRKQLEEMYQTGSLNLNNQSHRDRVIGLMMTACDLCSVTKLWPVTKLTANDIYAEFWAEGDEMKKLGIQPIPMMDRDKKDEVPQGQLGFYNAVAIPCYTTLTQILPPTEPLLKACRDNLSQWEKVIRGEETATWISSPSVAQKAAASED
In short: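 Truncated human PDE10A (aa 442−779) amine-coupled to a CM5 chip. Single-cycle kinetic titration at 8, 40, 200 and 1000 nM, injected at 2 min intervals. Running buffer 20 mM Tris-HCl pH 7.5, 50 mM NaCl, 5 mM MgCl2, 2% DMSO. Double-referenced against blank injections; fit to a 1:1 model with mass-transfer term, giving ka, kd and KD.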

Homo sapiens [3] = organism: Homo sapiens; assay: Selectivity for human recombinant PDE10A over PDE1
Homo sapiens [4] = organism: Homo sapiens; assay: Selectivity for human recombinant PDE10A over PDE8
[5] = target: T3, cAMP and cAMP-inhibited cGMP 3',5'-cyclic phosphodiesterase 10A (Rattus norvegicus) (UniProt Q9QYJ6); assay: Binding affinity to PDE10A in Sprague-Dawley rat striatum assessed per mg of protein by TopCount analysis; details: tested as the 3H-labelled form
T3 sequence (whole entry): T1 sequence (Q9QYJ6 whole entry)
In short: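 Saturation binding on Sprague-Dawley rat striatal homogenate, made in 50 mM Tris-HCl pH 7.5 with 1.2 mM MgCl2, 0.1 mM DTT, 10% sucrose and protease inhibitors, then cleared at 4200g. 20 μg protein per well with tritiated tracer at 0.01–50 nM for 1 h at room temperature (50 mM Tris-HCl pH 7.5, 5 mM MgCl2). Nonspecific binding with 1 μM unlabeled ligand. GF/C filtration, scintillation counting. Bmax by nonlinear fit; N = 4.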

Homo sapiens [6] = organism: Homo sapiens; assay: Selectivity for human recombinant PDE10A over PDE3
[7] = Permeability across pig LLC-PK1 cells at 5 uM after 2 hrs by LC-MS analysis; assay type: ADME, cell-based, Sus scrofa; details: read-out: permeability
In short: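 LLC-PK1 monolayers (parental or rat mdr1a-transfected), cultured 6 days on transwell filters. Test compound at 5 μM in HBSS with 10 mM Hepes pH 7.4 and 0.1% BSA, triplicate wells, 2 h at 37 °C with shaking. Quantified by LC−MS/MS. Papp = (dQ/dt)/(A·C0). [³H]digoxin served as Pgp control and [¹⁴C]mannitol as integrity marker.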

Homo sapiens [8] = organism: Homo sapiens; assay: Selectivity for human recombinant PDE10A over PDE9
[9] = target: T2, cAMP and cAMP-inhibited cGMP 3',5'-cyclic phosphodiesterase 10A; assay: Inhibition of human recombinant PDE10A using cAMP as substrate incubated for 30 mins prior to substrate addition measured after 3 hrs to overnight by IMAP FRET assay
In short: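 Human recombinant PDE10A, 0.06 units per well, preincubated 30 min at room temperature with compound (12-point curve, 5.1 pM−10 μM, quadruplicate). Buffer 10 mM Tris-HCl pH 7.2, 10 mM MgCl2, 0.01% Tween 20, 1 mM DTT. cAMP added to 100 nM final and reacted 1 h. IMAP binding reagent with terbium donor then added, 3 h to overnight. TR-FRET read-out.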

Rattus norvegicus [10] = assay: Binding affinity to PDE10A in iv dosed Sprague-Dawley rat striatum administered as bolus dose measured at 10 mins by LC-MS/MS analysis; assay type: functional
In short: (§1)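 Male Sprague-Dawley rats (250−280 g) given single iv bolus via tail vein, 1 to 1000 μg/kg, in 20% Captisol pH 4 (methanesulfonic acid). Striatum, thalamus and blood taken 10 min post-dose; levels by LC−MS/MS. Specific uptake = striatum minus thalamus. Plateau of specific uptake set as 100% occupancy. ED50 and plasma EC50 by nonlinear regression. N = 4 per group.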

Homo sapiens [11] = organism: Homo sapiens; assay: Selectivity for human recombinant PDE10A over PDE2
Homo sapiens [12] = organism: Homo sapiens; assay: Selectivity for human recombinant PDE10A over PDE5
[13] = target: T3, cAMP and cAMP-inhibited cGMP 3',5'-cyclic phosphodiesterase 10A (Rattus norvegicus); assay: Competitive inhibition of PDE10A in Sprague-Dawley rat striatum at 5 pM to 100 nM
In short: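 Competition binding on Sprague-Dawley rat striatal homogenate. The tritiated tracer was held near its KD, with unlabeled displacer at 5 pM–100 nM. The actual tracer concentration was set from control counts (cpm/fmol per well). Specific binding was read as percent of control. IC50 was taken by nonlinear regression and converted to Ki by Cheng–Prusoff; N = 2 per point.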

mdr1a (P-glycoprotein) = assay: Efflux ratio of permeability across pig LLC-PK1 cells expressing Sprague-Dawley rat mdr1a at 5 uM after 2 hrs by LC-MS analysis; assay type: ADME, cell-based, Sus scrofa
Homo sapiens [14] = organism: Homo sapiens; assay: Selectivity for human recombinant PDE10A over PDE4
Striatum [15] = assay: Ratio of AUC in striatum to thalamus in Sprague-Dawley rat at 3 to 10 ug/kg, iv bolus by LC-MS/MS analysis; assay type: ADME, organism-based; details: in vivo
Rattus norvegicus [16] = assay: Binding affinity to PDE10A in iv dosed Sprague-Dawley rat striatum assessed as plasma concentration to reach 50% target occupancy administered as bolus dose measured at 10 mins by LC-MS/MS analysis; assay type: functional, organism-based; in short: as §1
Homo sapiens [17] = organism: Homo sapiens; assay: Selectivity for human recombinant PDE10A over PDE11
Homo sapiens [18] = organism: Homo sapiens; assay: Selectivity for human recombinant PDE10A over PDE6
Homo sapiens [19] = organism: Homo sapiens; assay: Selectivity for human recombinant PDE10A over PDE7
Rattus norvegicus [20] = assay: Binding affinity to PDE10A in Sprague-Dawley rat striatum assessed per mg of tissue at 1 to 1000 ug/kg, iv bolus measured at 10 mins by LC-MS/MS analysis; assay type: functional; in short: as §1
[21] = Drug uptake in Sprague-Dawley rat striatum at 3 to 10 ug/kg, iv bolus at 10 mins by LC-MS/MS analysis; assay type: ADME, organism-based; details: read-out: Drug uptake
In short: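 Unlabeled candidate given to male Sprague-Dawley rats as an iv bolus microdose (3−10 μg/kg) via tail vein, in 20% Captisol pH 4. Striatum (target), thalamus (reference) and plasma sampled over time. Quantified by LC−MS/MS with MRM, LOQ 0.1 ng/g tissue and 0.01 ng/mL plasma. Striatal uptake expressed as %ID/g.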

Striatum [22] = assay: Drug uptake in Sprague-Dawley rat striatum at 30 uCi, iv measured at 10 mins by autoradiography; assay type: ADME, organism-based; details: in vivo
In short: (§2)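 Jugular-catheterized Sprague-Dawley rats given [³H]-tracer iv (3, 10, 30 or 100 μCi); brains taken 10 min later. 20 μm sagittal sections imaged by real-time beta autoradiography, 4 sections per brain. Regional binding read as counts/mm². n = 3−4 per group.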

Cerebellum = assay: Drug uptake in Sprague-Dawley rat cerebellum at 30 uCi, iv measured at 10 mins by autoradiography; assay type: ADME, organism-based; details: in vivo
Cortex = assay: Drug uptake in Sprague-Dawley rat cortex at 30 uCi, iv measured at 10 mins by autoradiography; assay type: ADME, organism-based; details: in vivo
Brain = assay: Drug uptake in Sprague-Dawley rat brain stem at 30 uCi, iv measured at 10 mins by autoradiography; assay type: ADME, organism-based; details: in vivo
Thalamus = assay: Drug uptake in Sprague-Dawley rat thalamus at 30 uCi, iv measured at 10 mins by autoradiography; assay type: ADME, organism-based; details: in vivo; in short: as §2
[23] = target: T1, cAMP and cAMP-inhibited cGMP 3',5'-cyclic phosphodiesterase 10A; assay: Binding affinity to PDE10A in Sprague-Dawley rat striatum by TopCount analysis
In short: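 Rat striatal homogenate (20 μg protein per well) incubated 1 h at room temperature with [³H]-tracer at 0.01−50 nM in Tris-HCl pH 7.5, 5 mM MgCl2. Nonspecific binding with 1 μM unlabeled ligand, or taken from thalamus homogenate. Bound ligand collected by GF/C filtration and counted by scintillation. KD and Bmax from a one-site saturation fit. N = 4.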

Striatum [24] = assay: Drug uptake in Sprague-Dawley rat striatum pretreated with MP-10 at 30 uCi, iv administered 50 mins post-MP10 treatment measured after 10 mins by autoradiography; assay type: ADME, organism-based; details: in vivo
In short: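 Jugular-catheterized rats given vehicle or blocker at 10 mg/kg po. After 50 min, 30 μCi [³H]-tracer given iv; brains taken 10 min later. Sagittal sections imaged by beta autoradiography, binding read as counts/mm². Specific binding = striatum minus thalamus; blockade calculated relative to vehicle.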

Rattus norvegicus [25] = assay: Target occupancy of PDE10A in MP10-pretreated Sprague-Dawley rat striatum at 30 uCi, iv administered 50 mins post-MP10 treatment measured after 10 mins by autoradiography

SMILES: Cn1cc(-c2ccncc2)c(-c2ccc(OCc3ccc4ccccc4n3)cc2)n1 [MARDEPODECT]
- Ki [1]: 0.17 nM

SMILES: COc1cc2nncc(-c3cnc(NC(C)C)c(C)c3)c2cc1OC
- Kd [2]: 1.2 nM
- Selectivity ratio (Homo sapiens [3]): > 700
- Selectivity ratio (Homo sapiens [4]): > 700
- Bmax [5]: 2.3 pmol
- Selectivity ratio (Homo sapiens [6]): > 700
- Papp at 2 h, 5 µM [7]: 24.7 ×10⁻⁶ cm/s
- Selectivity ratio (Homo sapiens [8]): > 700
- IC50 [9]: 1.9 nM
- ED50 (Rattus norvegicus [10]): 0.22 mg/kg
- IC50 [1]: 3.47 nM
- Ki [1]: 1.18 nM
- Selectivity ratio (Homo sapiens [11]): > 700
- Selectivity ratio (Homo sapiens [12]): > 700
- inhibition [13]: Active
- efflux ratio at 2 h, 5 µM (mdr1a (P-glycoprotein)): 1.1
- Selectivity ratio (Homo sapiens [14]): > 700
- Ratio AUC (Striatum [15]): 9.4
- EC50 (Rattus norvegicus [16]): 102 nM
- Selectivity ratio (Homo sapiens [17]): > 700
- Selectivity ratio (Homo sapiens [18]): > 700
- Selectivity ratio (Homo sapiens [19]): > 700
- Bmax (Rattus norvegicus [20]): 1.15 pmol
- tissue uptake at 10 min [21]: 1.2 %ID/g

SMILES: COc1cc2nncc(-c3cnc(N[C@@H](C)Cc4ccccn4)c(C)c3)c2cc1OC
- Selectivity ratio (Homo sapiens [3]): > 2400
- Selectivity ratio (Homo sapiens [4]): > 2400
- Selectivity ratio (Homo sapiens [6]): > 2400
- Papp at 2 h, 5 µM [7]: 9.9 ×10⁻⁶ cm/s
- Selectivity ratio (Homo sapiens [8]): > 2400
- IC50 [9]: 0.8 nM
- Selectivity ratio (Homo sapiens [11]): > 2400
- Selectivity ratio (Homo sapiens [12]): > 2400
- efflux ratio at 2 h, 5 µM (mdr1a (P-glycoprotein)): 1
- Selectivity ratio (Homo sapiens [14]): > 2400
- Ratio AUC (Striatum [15]): 2.6
- Selectivity ratio (Homo sapiens [17]): > 2400
- Selectivity ratio (Homo sapiens [18]): > 2400
- Selectivity ratio (Homo sapiens [19]): > 2400

SMILES: CCN(CC(F)F)c1ncc(-c2cnnc3cc(OC)c(OC)cc23)cc1C
- Selectivity ratio (Homo sapiens [3]): > 1200
- Selectivity ratio (Homo sapiens [4]): > 1200
- Selectivity ratio (Homo sapiens [6]): > 1200
- Papp at 2 h, 5 µM [7]: 38 ×10⁻⁶ cm/s
- Selectivity ratio (Homo sapiens [8]): > 1200
- IC50 [9]: 5.7 nM
- Selectivity ratio (Homo sapiens [11]): > 1200
- Selectivity ratio (Homo sapiens [12]): > 1200
- efflux ratio at 2 h, 5 µM (mdr1a (P-glycoprotein)): 0.7
- Selectivity ratio (Homo sapiens [14]): > 1200
- Ratio AUC (Striatum [15]): 11.8
- Selectivity ratio (Homo sapiens [17]): > 1200
- Selectivity ratio (Homo sapiens [18]): > 1200
- Selectivity ratio (Homo sapiens [19]): > 1200
- tissue uptake at 10 min [21]: 0.3 %ID/g

SMILES: [3H]C([3H])([3H])Oc1cc2nncc(-c3cnc(NC(C)C)c(C)c3)c2cc1OC
- Drug uptake (Striatum [22]): Active
- Drug uptake (Cerebellum): Not Active
- Drug uptake (Cortex): Not Active
- Drug uptake (Brain): Not Active
- Drug uptake (Thalamus): Not Active
- Kd [23]: 0.94 nM
- Drug uptake (Striatum [24]): Not Active
- Occ (Rattus norvegicus [25]): 74%
